Consider 3 compounds from publication PMC4806563 (Nature chemistry, 2016).

Experiment [1] deals with PG16. The experiment can be described thus: Glycan microarray on NHS-activated glass slide, PG16 binding. Also noted: species or system human. The following applies: glycans printed at 100 μM.
For experiment [2], the system named is PG16. The experiment can be described thus: Glycan microarray on ACG slide, PG16 binding. To be noted: ACG surface, 100 μM printed, serial dilution experiment. Also noted: species or system human. The method, boiled down: (§1)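 Glycans I–XI carry a phosphonic acid tail and immobilize spontaneously and covalently on an aluminium oxide-coated glass (ACG) slide. Glycan concentration sets density and spacing. The printed array is incubated with antibody, then with a secondary antibody, and read by fluorescence. Surface dissociation constants (K_D surf) for glycan–antibody binding are derived from the signals.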

Experiment [3] concerns DyLight649-conjugated donkey anti-human IgG antibody. The experiment can be described thus: NHS glycan array, binding of secondary antibody. To be noted: NHS slide.
In experiment [4] the test system is PGTs 141–144. The experiment can be described thus: Glycan microarray on ACG slide, PGTs 141–144 binding. Also noted: species or system human. The following applies: panel of glycans I–XI on ACG slide. The method, boiled down:
as §1

Turning to Man5GlcNAc2 [IV], the PG16 binding result in experiment [1] is “could not observe binding”; in experiment [2] it was “unable to detect”. Consider Man4GlcAc2 [glycan 5], for which, in experiment [3], the “fluorescent signal from non-specific binding of secondary antibody” value is “strong fluorescent signal”. Consider `CC(=O)N[C@H]1[C@H](O[C@H]2[C@H](O)[C@@H](NC(C)=O)C(O)O[C@@H]2CO)O[C@H](CO)[C@@H](O[C@@H]2O[C@H](CO[C@H]3O[C@H](CO[C@H]4O[C@H](CO)[C@@H](O)[C@H](O)[C@@H]4O[C@H]4O[C@H](CO)[C@@H](O)[C@H](O)[C@@H]4O)[C@@H](O)[C@H](O[C@H]4O[C@H](CO)[C@@H](O)[C@H](O)[C@@H]4O[C@H]4O[C@H](CO)[C@@H](O)[C@H](O)[C@@H]4O)[C@@H]3O)[C@@H](O)[C@H](O[C@H]3O[C@H](CO)[C@@H](O)[C@H](O)[C@@H]3O[C@H]3O[C@H](CO)[C@@H](O)[C@H](O)[C@@H]3O[C@H]3O[C@H](CO)[C@@H](O)[C@H](O)[C@@H]3O)[C@@H]2O)[C@@H]1O` (stereo partly shown) [Man9GlcNAc2], for which the “PGTs 141–144 binding” value in experiment [4] is “significant decrease in the affinity”.
